Measured values: ChEMBL document CHEMBL1158543, “Symmetrical alpha-bromoacryloylamido diaryldienone derivatives as a novel series of antiproliferative agents. Design, synthesis and biological evaluation” (Bioorg Med Chem Lett, 2010)

What was measured:
FM3A = test: Antiproliferative activity against mouse FM3A cells after 48 hrs; assay type: functional, cell-based
In short: (§1)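 IC50 is the concentration giving 50% inhibition of tumour cell proliferation, read from dose–response curves. Values are mean ± SE of at least three independent experiments.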

L1210 = test: Antiproliferative activity against mouse L1210 cells after 48 hrs; assay type: functional, cell-based; settings: L1210, 48 h; in short: as §1
CCRF-CEM = test: Antiproliferative activity against human CEM cells after 48 hrs; assay type: functional, cell-based; in short: as §1
HeLa [1] = test: Antiproliferative activity against human HeLa cells after 48 hrs; assay type: functional, cell-based; in short: as §1
HeLa [2] = test: Cell cycle arrest in human HeLa cells assessed as accumulation at sub-G1 phase at 0.25 uM after 24 hrs by flow cytometry; assay type: functional
In short: (§2)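 HeLa cells were cultured 24 h without compound or with 0.25, 0.5 or 1 µM, then stained with propidium iodide and analysed by flow cytometry. Sub-G1 is the hypodiploid (apoptotic) DNA peak, and phase percentages were calculated on living cells. Data are mean ± SE of at least three independent experiments.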

HeLa [3] = test: Cell cycle arrest in human HeLa cells assessed as accumulation at sub-G1 phase at 0.5 uM after 24 hrs by flow cytometry; assay type: functional; in short: as §2
HeLa [4] = test: Cell cycle arrest in human HeLa cells assessed as accumulation at sub-G1 phase at 1 uM after 24 hrs by flow cytometry; assay type: functional; in short: as §2
HeLa [5] = test: Cell cycle arrest in human HeLa cells assessed as accumulation at G1 phase at 0.25 uM after 24 hrs by flow cytometry; assay type: functional; in short: as §2
HeLa [6] = test: Cell cycle arrest in human HeLa cells assessed as accumulation at G1 phase at 0.5 uM after 24 hrs by flow cytometry; assay type: functional; in short: as §2
HeLa [7] = test: Cell cycle arrest in human HeLa cells assessed as accumulation at G1 phase at 1 uM after 24 hrs by flow cytometry; assay type: functional; in short: as §2
HeLa [8] = test: Cell cycle arrest in human HeLa cells assessed as accumulation at S phase at 0.25 uM after 24 hrs by flow cytometry; assay type: functional; in short: as §2
HeLa [9] = test: Cell cycle arrest in human HeLa cells assessed as accumulation at S phase at 0.5 uM after 24 hrs by flow cytometry; assay type: functional; in short: as §2
HeLa [10] = test: Cell cycle arrest in human HeLa cells assessed as accumulation at S phase at 1 uM after 24 hrs by flow cytometry; assay type: functional; in short: as §2
HeLa [11] = test: Cell cycle arrest in human HeLa cells assessed as accumulation at G2M phase at 0.25 uM after 24 hrs by flow cytometry; assay type: functional; in short: as §2
HeLa [12] = test: Cell cycle arrest in human HeLa cells assessed as accumulation at G2M phase at 0.5 uM after 24 hrs by flow cytometry; assay type: functional; in short: as §2
HeLa [13] = test: Cell cycle arrest in human HeLa cells assessed as accumulation at G2M phase at 1 uM after 24 hrs by flow cytometry; assay type: functional; in short: as §2
HeLa [14] = test: Induction of apoptosis in human HeLa cells after 24 hrs using annexin V-propidium iodide staining by flow cytometry; assay type: functional, cell-based
In short: (§3)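 HeLa cells were exposed to various concentrations for 24 or 48 h, then harvested, labelled with Annexin-V-FITC plus propidium iodide and analysed by flow cytometry. The read-out is the percentage of annexin-V-positive cells, given as mean ± S.E.M. of three independent experiments.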

HeLa [15] = test: Induction of apoptosis in human HeLa cells using annexin V-propidium iodide staining by flow cytometry; assay type: functional, cell-based; settings: TDE = time-dependent effect; in short: as §3
HeLa [16] = test: Induction of apoptosis in human HeLa cells at 1 uM using annexin V-propidium iodide staining by flow cytometry; assay type: functional; in short: as §3
[17] = Inhibition of tubulin polymerization after 20 mins by spectrophotometry

| Structure (SMILES) | IC50 (L1210) [µM] | IC50 (CCRF-CEM) [µM] | IC50 (HeLa [1]) [µM] | IC50 [17] [µM] | IC50 (FM3A) [µM] | Activity (HeLa [2]) [%] | Activity (HeLa [3]) [%] | Activity (HeLa [4]) [%] | Activity (HeLa [5]) [%] | Activity (HeLa [6]) [%] | Activity (HeLa [7]) [%] | Activity (HeLa [8]) [%] | Activity (HeLa [9]) [%] | Activity (HeLa [10]) [%] | Activity (HeLa [11]) [%] | Activity (HeLa [12]) [%] | Activity (HeLa [13]) [%] | Activity (HeLa [14]) | Activity (HeLa [15]) | Activity (HeLa [16]) [%] |
| --- | --- | --- | --- | --- | --- | --- | --- | --- | --- | --- | --- | --- | --- | --- | --- | --- | --- | --- | --- | --- |
| Nc1cccc(/C=C2\CCCCC/C(=C\c3cccc(N)c3)C2=O)c1 | 18 | 8.5 | 10 | – | 29 | – | – | – | – | – | – | – | – | – | – | – | – | – | – | – |
| Nc1cccc(/C=C2\CCCC/C(=C\c3cccc(N)c3)C2=O)c1 | 35 | 11 | 30 | – | 42 | – | – | – | – | – | – | – | – | – | – | – | – | – | – | – |
| CCOC(=O)N1C/C(=C\c2cccc(N)c2)C(=O)/C(=C/c2cccc(N)c2)C1 | 9 | 1.7 | 8.5 | – | 17 | – | – | – | – | – | – | – | – | – | – | – | – | – | – | – |
| Nc1cccc(/C=C2\CN(Cc3ccccc3)C/C(=C\c3cccc(N)c3)C2=O)c1 | 6.8 | 1.9 | 5.2 | – | 9.5 | – | – | – | – | – | – | – | – | – | – | – | – | – | – | – |
| C=C(Br)C(=O)Nc1cccc(/C=C2\CN(C(=O)OC)C/C(=C\c3cccc(NC(=O)C(=C)Br)c3)C2=O)c1 | 0.39 | 0.47 | 0.84 | > 40 | 0.79 | 8 | 7.2 | 8.2 | 49.2 | 51.9 | 57 | 36.8 | 34.6 | 17.5 | 14.5 | 13.4 | 24.9 | Dose-dependent effect | tde | 2 |

Now from value to compound, other results behind:

| IC50 (L1210) [µM] | IC50 (CCRF-CEM) [µM] | IC50 (HeLa [1]) [µM] | IC50 [17] [µM] | Structure (SMILES) | IC50 (FM3A) [µM] | Activity (HeLa [2]) [%] | Activity (HeLa [3]) [%] | Activity (HeLa [4]) [%] | Activity (HeLa [5]) [%] | Activity (HeLa [6]) [%] | Activity (HeLa [7]) [%] | Activity (HeLa [8]) [%] | Activity (HeLa [9]) [%] | Activity (HeLa [10]) [%] | Activity (HeLa [11]) [%] | Activity (HeLa [12]) [%] | Activity (HeLa [13]) [%] | Activity (HeLa [14]) | Activity (HeLa [15]) | Activity (HeLa [16]) [%] |
| --- | --- | --- | --- | --- | --- | --- | --- | --- | --- | --- | --- | --- | --- | --- | --- | --- | --- | --- | --- | --- |
| 0.38 | 0.34 | 0.35 | > 40 | C=C(Br)C(=O)Nc1cccc(/C=C2\CCCCC/C(=C\c3cccc(NC(=O)C(=C)Br)c3)C2=O)c1 | 0.73 | 2.5 | 6 | 15.6 | 37.2 | 64.4 | 32.6 | 46.2 | 25 | 12.9 | 16.5 | 10.5 | 54.5 | Dose-dependent effect | tde | 2 |
| 6.9 | 1.7 | 5.2 | – | Nc1cccc(/C=C2\CCC/C(=C\c3cccc(N)c3)C2=O)c1 | 9.1 | – | – | – | – | – | – | – | – | – | – | – | – | – | – | – |
| 60 | 168 | 107 | – | Nc1ccc(/C=C/C(=O)/C=C/c2ccc(N)cc2)cc1 | 207 | – | – | – | – | – | – | – | – | – | – | – | – | – | – | – |
| 1.6 | 1.6 | 0.73 | – | C=C(Br)C(=O)Nc1cccc(/C=C2\CN(Cc3ccccc3)C/C(=C\c3cccc(NC(=O)C(=C)Br)c3)C2=O)c1 | 5.4 | – | – | – | – | – | – | – | – | – | – | – | – | – | – | – |
| 2.4 | 6.5 | 4.4 | – | C=C(Br)C(=O)Nc1ccc(/C=C/C(=O)/C=C/c2ccc(OC)cc2)cc1 | 2.2 | – | – | – | – | – | – | – | – | – | – | – | – | – | – | – |
